Results as given in ChEMBL document CHEMBL1143828, “A new Aspergillus fumigatus resistance mechanism conferring in vitro cross-resistance to azole antifungals involves a combination of cyp51A alterations” (2007).
Converted amounts (≈) assume the structure as drawn.

Tests used:
Assay type in all cases: functional
Aspergillus fumigatus [1] = test: Antifungal activity against azole-resistant Aspergillus fumigatus V34/77-CM3278 isolate from patient with hyper-immunoglobulin E syndrome by broth microdilution susceptibility test
In short: (§1)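 Broth microdilution per CLSI M38-A with modifications; agents tested: itraconazole, voriconazole, ravuconazole, posaconazole, amphotericin B. Clinical isolates stored as conidia in sterile distilled water, grown at 37°C on potato dextrose agar. Each strain tested at least three times on different days. Quality controls: A. flavus ATCC 204304 and A. fumigatus ATCC 204305.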

Aspergillus fumigatus [2] = test: Antifungal activity against azole-resistant Aspergillus fumigatus V13/03-CM3272 isolate from patient with X-linked chronic granulomatous disease by broth microdilution susceptibility test; in short: as §1
Aspergillus fumigatus [3] = test: Antifungal activity against azole-resistant Aspergillus fumigatus V49/09-CM4023 isolate from patient with chronic obstructive pulmonary disease by broth microdilution susceptibility test; in short: as §1
Aspergillus fumigatus [4] = test: Antifungal activity against azole-resistant Aspergillus fumigatus V28/78-CM3275 isolate from patient with acute myeloid leukemia by broth microdilution susceptibility test; in short: as §1
Aspergillus fumigatus [5] = test: Antifungal activity against azole-resistant Aspergillus fumigatus V48/27-CM3936 isolate from patient with acute myeloid leukemia by broth microdilution susceptibility test; in short: as §1
Aspergillus fumigatus [6] = test: Antifungal activity against azole-resistant Aspergillus fumigatus V13/02-CM3271 isolate from patient with X-linked chronic granulomatous disease by broth microdilution susceptibility test; in short: as §1
Aspergillus fumigatus [7] = test: Antifungal activity against azole-resistant Aspergillus fumigatus V34/78-CM3279 isolate from patient with hyper-immunoglobulin E syndrome by broth microdilution susceptibility test; in short: as §1
Aspergillus fumigatus [8] = test: Antifungal activity against azole-resistant Aspergillus fumigatus M03/669-CM2627 isolate from patient by broth microdilution susceptibility test; in short: as §1
Aspergillus fumigatus [9] = test: Antifungal activity against azole-resistant Aspergillus fumigatus V45/07-CM3819 isolate from patient with chronic granulomatous disease by broth microdilution susceptibility test; in short: as §1
Aspergillus fumigatus [10] = test: Antifungal activity against azole-resistant Aspergillus fumigatus V27/28-CM3273 isolate from patient by broth microdilution susceptibility test; in short: as §1
Aspergillus fumigatus [11] = test: Antifungal activity against azole-resistant Aspergillus fumigatus V34/76-CM3277 isolate from patient with hyper-immunoglobulin E syndrome by broth microdilution susceptibility test; in short: as §1
Aspergillus fumigatus [12] = test: Antifungal activity against azole-resistant Aspergillus fumigatus V34/75-CM3276 isolate from patient with hyper-immunoglobulin E syndrome by broth microdilution susceptibility test; in short: as §1
Aspergillus fumigatus [13] = test: Antifungal activity against azole-resistant Aspergillus fumigatus V41/26-CM3820 isolate from patient with pulmonary fibrosis by broth microdilution susceptibility test; in short: as §1
Aspergillus fumigatus [14] = test: Antifungal activity against azole-resistant Aspergillus fumigatus V49/77-CM4050 isolate from patient with acute myeloid leukemia by broth microdilution susceptibility test; in short: as §1

SMILES | MIC (Aspergillus fumigatus [1]) [µg/mL] | MIC (Aspergillus fumigatus [2]) [µg/mL] | MIC (Aspergillus fumigatus [3]) [µg/mL] | MIC (Aspergillus fumigatus [4]) [µg/mL] | MIC (Aspergillus fumigatus [5]) [µg/mL] | MIC (Aspergillus fumigatus [6]) [µg/mL] | MIC (Aspergillus fumigatus [7]) [µg/mL] | MIC (Aspergillus fumigatus [8]) [µg/mL] | MIC (Aspergillus fumigatus [9]) [µg/mL] | MIC (Aspergillus fumigatus [10]) [µg/mL] | MIC (Aspergillus fumigatus [11]) [µg/mL] | MIC (Aspergillus fumigatus [12]) [µg/mL] | MIC (Aspergillus fumigatus [13]) [µg/mL] | MIC (Aspergillus fumigatus [14]) [µg/mL]
C[C@@H]1[C@H](O)[C@@H](C)/C=C/C=C/C=C/C=C/C=C/C=C/C=C/[C@H](O[C@@H]2O[C@H](C)[C@@H](O)[C@H](N)[C@@H]2O)C[C@@H]2O[C@](O)(C[C@@H](O)C[C@@H](O)[C@H](O)CC[C@@H](O)C[C@@H](O)CC(=O)O[C@H]1C)C[C@H](O)[C@H]2C(=O)O [AMPHOTERICIN B] | 0.25 (≈ 0.271 µM) | 0.25 (≈ 0.271 µM) | 0.25 (≈ 0.271 µM) | 0.25 (≈ 0.271 µM) | 0.25 (≈ 0.271 µM) | 0.25 (≈ 0.271 µM) | 0.25 (≈ 0.271 µM) | 0.25 (≈ 0.271 µM) | 0.25 (≈ 0.271 µM) | 0.25 (≈ 0.271 µM) | 0.25 (≈ 0.271 µM) | 0.25 (≈ 0.271 µM) | 0.25 (≈ 0.271 µM) | 0.25 (≈ 0.271 µM)
CCC(C)n1ncn(-c2ccc(N3CCN(c4ccc(OCC5COC(Cn6cncn6)(c6ccc(Cl)cc6Cl)O5)cc4)CC3)cc2)c1=O (stereo not given) [ITRACONAZOLE] | > 8 | > 8 | > 8 | > 8 | > 8 | > 8 | > 8 | > 8 | > 8 | > 8 | > 8 | > 8 | > 8 | > 8
CC[C@@H]([C@H](C)O)n1ncn(-c2ccc(N3CCN(c4ccc(OC[C@@H]5CO[C@@](Cn6cncn6)(c6ccc(F)cc6F)C5)cc4)CC3)cc2)c1=O [POSACONAZOLE] | 0.5 (≈ 0.713 µM) | 1 (≈ 1.43 µM) | 4 (≈ 5.71 µM) | 0.5 (≈ 0.713 µM) | 4 (≈ 5.71 µM) | 1 (≈ 1.43 µM) | 0.5 (≈ 0.713 µM) | 0.5 (≈ 0.713 µM) | 1 (≈ 1.43 µM) | 1 (≈ 1.43 µM) | 0.5 (≈ 0.713 µM) | 0.5 (≈ 0.713 µM) | 0.5 (≈ 0.713 µM) | 1 (≈ 1.43 µM)
C[C@@H](c1nc(-c2ccc(C#N)cc2)cs1)[C@](O)(Cn1cncn1)c1ccc(F)cc1F [RAVUCONAZOLE] | 4 (≈ 9.14 µM) | > 8 | 8 (≈ 18.3 µM) | 8 (≈ 18.3 µM) | 8 (≈ 18.3 µM) | > 8 | 4 (≈ 9.14 µM) | 4 (≈ 9.14 µM) | 8 (≈ 18.3 µM) | 4 (≈ 9.14 µM) | 4 (≈ 9.14 µM) | 4 (≈ 9.14 µM) | 4 (≈ 9.14 µM) | 4 (≈ 9.14 µM)
C[C@@H](c1ncncc1F)[C@](O)(Cn1cncn1)c1ccc(F)cc1F [VORICONAZOLE] | 2 (≈ 5.73 µM) | 2 (≈ 5.73 µM) | 4 (≈ 11.5 µM) | 4 (≈ 11.5 µM) | 4 (≈ 11.5 µM) | 2 (≈ 5.73 µM) | 2 (≈ 5.73 µM) | 4 (≈ 11.5 µM) | > 8 | 4 (≈ 11.5 µM) | 2 (≈ 5.73 µM) | 4 (≈ 11.5 µM) | 4 (≈ 11.5 µM) | 4 (≈ 11.5 µM)
